# Measured values reported in ChEMBL document CHEMBL3797045, “Routes of Synthesis of Carbapenems for Optimizing Both the Inactivation of L,D-Transpeptidase LdtMt1 of Mycobacterium tuberculosis and the Stability toward Hydrolysis by β-Lactamase BlaC” (J Med Chem, 2016).
# Tested on: Mycobacterium tuberculosis
# Assay: Inhibition of Mycobacterium tuberculosis LdtMt1 expressed in Escherichia coli assessed as efficiency of acylation reaction by measuring ratio of K2 to Kapp by stopped-flow spectrofluorimetric method
# Outline: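 His-tagged LdtMt1 expressed in E. coli and purified by Ni2+-NTA affinity, then by size-exclusion chromatography in 100 mM sodium phosphate pH 6.4 with 300 mM NaCl. Inactivation kinetics measured by stopped-flow spectrofluorimetry in 100 mM sodium phosphate, pH 6.0, at 10 °C. k1, k2 and k2/Kapp were calculated from the fluorescence kinetics.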
row,Structure (SMILES),Ratio [M⁻¹ s⁻¹]
1,C[C@@H](O)[C@H]1C(=O)N2C(C(=O)O)=C(S[C@@H]3CN[C@H](CNS(N)(=O)=O)C3)[C@H](C)[C@H]12,1500
2,C[C@@H](O)[C@H]1C(=O)N2C(C(=O)O)=C(SCCN)[C@H](C)[C@H]12,3600
3,C[C@@H](O)[C@H]1C(=O)N2C(C(=O)O)=C(SCCc3ccccc3)[C@H](C)[C@H]12,39000
4,C[C@@H](O)[C@H]1C(=O)N2C(C(=O)O)=C(SCCc3cn(-c4cccc(C(=O)O)c4)nn3)[C@H](C)[C@H]12,36000
5,C[C@@H](O)[C@H]1C(=O)N2C(C(=O)O)=C(S[C@@H]3CN[C@H](C(=O)Nc4cccc(C(=O)O)c4)C3)[C@H](C)[C@H]12,23000
6,C[C@@H](O)[C@H]1C(=O)N2C(C(=O)O)=C(SCCc3cn(-c4ccccc4C(=O)O)nn3)[C@H](C)[C@H]12,26000
7,CC(c1ccc(C(=O)O)cc1)n1cc(CCSC2=C(C(=O)O)N3C(=O)[C@H]([C@@H](C)O)[C@H]3[C@H]2C)nn1 (some centres not stated),29000
8,CCSC1=C(C(=O)O)N2C(=O)[C@H]([C@@H](C)OC(=O)c3ccccc3)[C@H]2[C@H]1C,3800
9,CCSC1=C(C(=O)O)N2C(=O)[C@H]([C@@H](C)O)[C@H]2[C@H]1C,10800
10,C[C@@H](O)[C@H]1C(=O)N2C(C(=O)O)=C(S[C@@H]3CN[C@H](C(=O)N(C)C)C3)[C@H](C)[C@H]12,1300
11,C[C@@H](O)[C@H]1C(=O)N2C(C(=O)O)=C(SCCc3cn(-c4ccccc4)nn3)[C@H](C)[C@H]12,26000
12,C[C@@H](O)[C@H]1C(=O)N2C(C(=O)O)=C(SCCc3cn(CCCCC(=O)O)nn3)[C@H](C)[C@H]12,9600
13,CCSC1=C(C(=O)O)N2C(=O)[C@H]([C@@H](C)OC(=O)c3c(F)c(F)c(F)c(F)c3F)[C@H]2[C@H]1C,25000
14,C[C@@H](O)[C@H]1C(=O)N2C(C(=O)O)=C(SCCc3cn(CCc4c[nH]c5ccccc45)nn3)[C@H](C)[C@H]12,28000

# Tested on: Mycobacterium tuberculosis
# Assay: Activity at Mycobacterium tuberculosis beta lactamase BlaC expressed in Escherichia coli by spectrophotometric method
# Outline: (§1)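 BlaC produced in E. coli, purified by Ni-NTA affinity and size-exclusion chromatography. Carbapenem hydrolysis followed spectrophotometrically in 100 mM MES buffer, pH 6.4, at 20 °C. Direct determination of kcat and Km for substrates with Km above 10 μM. For the other compounds, kcat and Km were obtained by competition against the reporter substrate nitrocefin.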
row,Structure (SMILES),Km [µM]
1,C[C@@H](O)[C@H]1C(=O)N2C(C(=O)O)=C(S[C@@H]3CN[C@H](CNS(N)(=O)=O)C3)[C@H](C)[C@H]12,0.46
2,C[C@@H](O)[C@H]1C(=O)N2C(C(=O)O)=C(SCCN)[C@H](C)[C@H]12,3.5
3,C[C@@H](O)[C@H]1C(=O)N2C(C(=O)O)=C(SCCc3ccccc3)[C@H](C)[C@H]12,1.5
4,C[C@@H](O)[C@H]1C(=O)N2C(C(=O)O)=C(SCCc3cn(-c4cccc(C(=O)O)c4)nn3)[C@H](C)[C@H]12,19
5,C[C@@H](O)[C@H]1C(=O)N2C(C(=O)O)=C(S[C@@H]3CN[C@H](C(=O)Nc4cccc(C(=O)O)c4)C3)[C@H](C)[C@H]12,4.8
6,C[C@@H](O)[C@H]1C(=O)N2C(C(=O)O)=C(SCCc3cn(-c4ccccc4C(=O)O)nn3)[C@H](C)[C@H]12,3.3
7,CC(c1ccc(C(=O)O)cc1)n1cc(CCSC2=C(C(=O)O)N3C(=O)[C@H]([C@@H](C)O)[C@H]3[C@H]2C)nn1 (some centres not stated),47
8,CCSC1=C(C(=O)O)N2C(=O)[C@H]([C@@H](C)OC(=O)c3ccccc3)[C@H]2[C@H]1C,1.2
9,CCSC1=C(C(=O)O)N2C(=O)[C@H]([C@@H](C)O)[C@H]2[C@H]1C,11
10,C[C@@H](O)[C@H]1C(=O)N2C(C(=O)O)=C(S[C@@H]3CN[C@H](C(=O)N(C)C)C3)[C@H](C)[C@H]12,0.92
11,C[C@@H](O)[C@H]1C(=O)N2C(C(=O)O)=C(SCCc3cn(-c4ccccc4)nn3)[C@H](C)[C@H]12,0.31
12,C[C@@H](O)[C@H]1C(=O)N2C(C(=O)O)=C(SCCc3cn(CCCCC(=O)O)nn3)[C@H](C)[C@H]12,56
13,CCSC1=C(C(=O)O)N2C(=O)[C@H]([C@@H](C)OC(=O)c3c(F)c(F)c(F)c(F)c3F)[C@H]2[C@H]1C,1.4
14,C[C@@H](O)[C@H]1C(=O)N2C(C(=O)O)=C(SCCc3cn(CCc4c[nH]c5ccccc45)nn3)[C@H](C)[C@H]12,0.17

# Tested on: Mycobacterium tuberculosis
# Assay: Activity at Mycobacterium tuberculosis beta lactamase BlaC expressed in Escherichia coli assessed as ratio of Kcat to Km by spectrophotometric method
# Outline: as §1
row,Structure (SMILES),kcat/Km [M⁻¹ s⁻¹]
1,C[C@@H](O)[C@H]1C(=O)N2C(C(=O)O)=C(S[C@@H]3CN[C@H](CNS(N)(=O)=O)C3)[C@H](C)[C@H]12,1500
2,C[C@@H](O)[C@H]1C(=O)N2C(C(=O)O)=C(SCCN)[C@H](C)[C@H]12,320
3,C[C@@H](O)[C@H]1C(=O)N2C(C(=O)O)=C(SCCc3ccccc3)[C@H](C)[C@H]12,360
4,C[C@@H](O)[C@H]1C(=O)N2C(C(=O)O)=C(SCCc3cn(-c4cccc(C(=O)O)c4)nn3)[C@H](C)[C@H]12,13000
5,C[C@@H](O)[C@H]1C(=O)N2C(C(=O)O)=C(S[C@@H]3CN[C@H](C(=O)Nc4cccc(C(=O)O)c4)C3)[C@H](C)[C@H]12,330
6,C[C@@H](O)[C@H]1C(=O)N2C(C(=O)O)=C(SCCc3cn(-c4ccccc4C(=O)O)nn3)[C@H](C)[C@H]12,300
7,CC(c1ccc(C(=O)O)cc1)n1cc(CCSC2=C(C(=O)O)N3C(=O)[C@H]([C@@H](C)O)[C@H]3[C@H]2C)nn1 (some centres not stated),3200
8,CCSC1=C(C(=O)O)N2C(=O)[C@H]([C@@H](C)OC(=O)c3ccccc3)[C@H]2[C@H]1C,1500
9,CCSC1=C(C(=O)O)N2C(=O)[C@H]([C@@H](C)O)[C@H]2[C@H]1C,3700
10,C[C@@H](O)[C@H]1C(=O)N2C(C(=O)O)=C(S[C@@H]3CN[C@H](C(=O)N(C)C)C3)[C@H](C)[C@H]12,1000
11,C[C@@H](O)[C@H]1C(=O)N2C(C(=O)O)=C(SCCc3cn(-c4ccccc4)nn3)[C@H](C)[C@H]12,2100
12,C[C@@H](O)[C@H]1C(=O)N2C(C(=O)O)=C(SCCc3cn(CCCCC(=O)O)nn3)[C@H](C)[C@H]12,5700
13,CCSC1=C(C(=O)O)N2C(=O)[C@H]([C@@H](C)OC(=O)c3c(F)c(F)c(F)c(F)c3F)[C@H]2[C@H]1C,840
14,C[C@@H](O)[C@H]1C(=O)N2C(C(=O)O)=C(SCCc3cn(CCc4c[nH]c5ccccc45)nn3)[C@H](C)[C@H]12,2000
